From ChEMBL document CHEMBL2331352, “Syntheses and anti-allergic activity of 2-((bis(trimethylsilyl)methylthio/methylsulfonyl)methyl)-5-aryl-1,3,4-oxadiazoles” (Eur J Med Chem, 2013)
Activity calls are given as the source filed them. The calls are words filed in the database; no cut-off is given here.

Columns and labels:
RBL-2H3 [1] = experiment: Cytotoxicity against rat RBL2H3 cells at 50 to 100 uM after 24 hrs by Ez-cytox assay; format: cell-based; settings: rbl-2h3, 24 h
Method in brief: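 IgE-sensitized RBL-2H3 cells (overnight, 200 ng/mL DNP-specific IgE) were exposed to compound at 0, 50 or 100 concentrations at 37 °C for 23–24 h. EZ-Cytox reagent was added at 10% of volume for 1 h at 37 °C and absorbance read at 450 nm. Viability is given as % of untreated control; mean ± S.D. of three independent experiments, each in triplicate.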

RBL-2H3 [2] = experiment: Antiallergic activity in rat RBL2H3 cells assessed as inhibition of IgE/Ag-induced beta-hexosaminidase activity at 100 uM incubated for 30 mins by spectrophotometric analysis; format: functional, cell-based
Method in brief: (§1)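 RBL-2H3 cells (2 × 10⁵/well) were sensitized overnight with anti-DNP IgE at 200 ng/mL and washed twice in PIPES buffer (25 mM PIPES, pH 7.2, 0.1% BSA, 1 mM CaCl₂, 5.6 mM glucose). They were pretreated 30 min at 37 °C with compound, then challenged with DNP-HSA 25 ng/mL for 15 min at 37 °C and chilled on ice. Supernatant was mixed with p-nitrophenyl-N-acetyl-glucosaminide in 0.1 M citrate pH 4.5 for 1 h at 37 °C. Reaction was stopped with 0.1 M carbonate pH 10.5 and read at 405 nm. Mean ± S.D. of three independent experiments, each in triplicate.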

RBL-2H3 [3] = experiment: Antiallergic activity in rat RBL2H3 cells assessed as inhibition of IgE/Ag-induced beta-hexosaminidase activity incubated for 30 mins by spectrophotometric analysis; format: functional, cell-based; settings: for IC50: RBL-2H3, 0.5 h; method in brief: as §1
RBL-2H3 [4] = experiment: Antiallergic activity in rat RBL2H3 cells assessed as inhibition of IgE/Ag-induced beta-hexosaminidase activity at 50 uM incubated for 30 mins by spectrophotometric analysis; format: functional, cell-based; method in brief: as §1

| Structure (SMILES) | Activity (RBL-2H3 [1]) | inhibition (RBL-2H3 [2]) | inhibition (RBL-2H3 [3]) | IC50 (RBL-2H3 [3]) [µM] | inhibition (RBL-2H3 [4]) |
| --- | --- | --- | --- | --- | --- |
| Cc1ccc(-c2nnc(CS(=O)(=O)C([Si](C)(C)C)[Si](C)(C)C)o2)cc1 | Non-toxic | Active | Dose-dependent effect | 62.3 | – |
| C[Si](C)(C)C([Si](C)(C)C)S(=O)(=O)Cc1nnc(-c2ccc(Cl)cc2)o1 | Non-toxic | Active | Dose-dependent effect | 75.5 | – |
| Cc1ccc(-c2nnc(CSC([Si](C)(C)C)[Si](C)(C)C)o2)cc1 | – | Active | Dose-dependent effect | – | – |
| C[Si](C)(C)C(SCc1nnc(-c2ccc(Cl)cc2)o1)[Si](C)(C)C | – | Active | Dose-dependent effect | – | – |
| C[Si](C)(C)C([Si](C)(C)C)S(=O)(=O)Cc1nnc(-c2ccccc2)o1 | Non-toxic | Active | Dose-dependent effect | 37.2 | – |
| C[Si](C)(C)C(SCc1nnc(-c2ccccc2)o1)[Si](C)(C)C | – | Active | Dose-dependent effect | 98.8 | Active |
